Bioassay records (PubChem BioAssay)
The list is not random: actives were taken first. Their share in the collection is about 4.3%.
CAL PDZ FP-1 – untagged CAL PDZ binding inhibitors, primary screen, biochemical, fluorescence polarization, HTS. Golgi-associated PDZ and coiled-coil motif-containing protein (Homo sapiens), Q9HD26. purified CAL PDZ, TMR-peptide fluorescence polarization, 1 h. inhibition, % at 24.9 µM. 0.92% of 300,000 active. AID 602252, 2012;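 active = mean inhibition of at least 30% with at least half of replicates also reaching 30%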;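 note: 0% = DMSO neutral control and 100% = excess unlabeled competitor peptide PRC23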
ALR inh – inhibitors of human ALR sulfhydryl oxidase, primary screen, biochemical, H2O2 detection, HRP-luminol luminescence, single point; purified ALR, DTT oxidation; inhibition, % (concentration not given with the values); FAD-linked sulfhydryl oxidase ALR (Homo sapiens), P55789; 3.8% of 290,000 active;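 active = mean replicate inhibition above about 79%, with every replicate also reaching it, limit read from the data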
Target sequence (P55789 whole entry, looked up): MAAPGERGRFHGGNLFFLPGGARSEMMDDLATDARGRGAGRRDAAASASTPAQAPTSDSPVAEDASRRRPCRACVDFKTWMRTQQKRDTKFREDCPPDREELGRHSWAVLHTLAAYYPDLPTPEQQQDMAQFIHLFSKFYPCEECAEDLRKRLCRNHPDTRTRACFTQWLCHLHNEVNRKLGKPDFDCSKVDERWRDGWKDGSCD
CAL PDZ FP-2 – CAL PDZ peptide-binding inhibitors, primary screen, biochemical, fluorescence polarization, Cer-tagged CAL PDZ, HTS; Golgi-associated PDZ and coiled-coil motif-containing protein (Homo sapiens), Q9HD26; purified CAL PDZ, TMR-peptide fluorescence polarization, 1 h; inhibition, % at 20 µM; 0.02% of 330,000 active; AID 504414, 2011;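 active = highest replicate inhibition of at least 40%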;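 note: plate controls were DMSO neutral control wells for no effect and unlabeled competitor peptide control wells for full effect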
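Material: tagged CAL PDZ protein CerCALP, purified; buffer or medium: sodium phosphate/NaCl buffer pH 7.4 with TCEP, IgG, Thesit; also added: fluorescent TMR peptide probe; schedule: 1 h incubation at room temperature before polarization reading; technique: fluorescence polarization from S- and P-plane intensities, G-factor corrected; control set: unlabelled peptide and DMSO controls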
Rtt109 Vps75 – inhibitors of C. albicans Rtt109/Vps75 HAT, primary screen, biochemical, ThioGlo CoA-SH fluorescence, plate reader | AID 540336, 2011 | purified Rtt109/Vps75, 4 h | inhibition, % at 34.9 µM | 0.16% of 330,000 active;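 active = inhibition of at least 50% in every replicate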
Dyrk1A ADPGlo – rat Dyrk1A kinase inhibitors, primary screen, biochemical, single point, plate reader; ADP-Glo luminescence, NFATc1 peptide; inhibition, % at 12.5 µM; 0.43% of 310,000 active; in the data active = inhibition above about 50%;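 note: plate controls were vehicle with enzyme for no effect and no enzyme for full effect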
* marks the source's active call; other numbers are inactive results; u = inconclusive; x = not tested or not shown; + = active, no number.

SMILES | CAL PDZ FP-1 | ALR inh | CAL PDZ FP-2 | Rtt109 Vps75 | Dyrk1A ADPGlo
COc1ccc(-c2csc(Nc3ccc(S(=O)(=O)Nc4cc(C)on4)cc3)n2)cc1 | -2 | 98* | 1 | 11 | x
CC(C)N(Cc1ccccc1)C(=O)COC(=O)c1cnc(Cl)c(Cl)c1 | 42* | -1 | 0 | -3 | 2
COC(=O)c1ccc(NC(=O)c2ccc(NC(=O)C3CCCO3)cc2)cc1 (centres undefined) | + | 7 | -1 | 2 | x
O=[N+]([O-])c1ccc(SCc2ccco2)cc1N1CCOCC1 | 45* | -1 | -1 | 1 | -1
CC(=O)c1cc(CN2CCN(C3CCN(C(C)C)CC3)C(CCO)C2)cs1 (centres undefined) | -2 | -9 | -2 | 10 | -58
Cc1oc(-c2ccccc2)nc1CS(=O)CC(=O)NC1CCCCCC1 (centres undefined) | 3 | 100* | 1 | -3 | -7
O=C(NC1CCCCCC1)c1cccc(N2CCCC2=O)c1 | 1 | -5 | -2 | -4 | 1
COc1cc(Cc2ccc(N)c(OC)c2)ccc1N | -1 | 98* | -2 | -6 | -4
CC(C)c1ccc(C2c3[nH]c4ccccc4c3C[C@H]3C(=O)N(c4ccccc4C(=O)N4CCC(C(=O)O)CC4)C(=O)N23)cc1 (some centres undefined) | 1 | 98* | 0 | 12 | -2
O=C(c1ccc2ccccc2n1)N1CCN(c2ccccc2)CC1 | -3 | 40 | -1 | 10 | -9
O=C(Cc1sc(-c2ccccc2)nc1-c1ccccc1)Nc1ccccc1 | 3 | 0 | -1 | -3 | 2
Cc1ccccc1C(=O)c1cccn1CC(=O)NCCCN1CCCCC1 | -3 | 0 | -1 | -2 | -3
O=C(CSc1nnc(C2CC2)n1C1CC1)c1ccc(F)cc1 | x | u | 0 | -6 | 5
COc1ccc(Cl)cc1C(=O)NNC(=O)c1cc2ccccc2o1 | 1 | -4 | 0 | 4 | x
COC(=O)c1ccc(-n2c(C)cc(C(=O)CSc3cccc[n+]3[O-])c2C)cc1 | 6 | 1 | x | -7 | 4
CCN(CCNC(=O)C1CCN(S(=O)(=O)c2cccc3nsnc23)CC1)c1ccccc1 | -1 | 99* | -2 | -5 | 2
CCOC(=O)c1sc(=S)n(CC)c1NC(=O)CC | -1 | 6 | x | 6 | 1
O=[N+]([O-])c1cccc(-c2c[n+]3c(n2-c2ccccc2)SCC3)c1 | 48* | x | -1 | 3 | x
Cc1ccc(CN2CCSc3ccc(C(=O)N4CCOCC4)cc32)cc1 | 0 | 99* | -1 | 23 | x
Oc1cc2c(cc1O)[C@@H](c1ccccc1)CNCC2 | -4 | x | 0 | -8 | -2
Cc1cc(Cl)ccc1OCCCC(N)=O | -4 | x | 0 | 2 | -2
C=CCn1c(-c2ccc(OC)cc2)csc1=Nc1c(C)n(C)n(-c2ccccc2)c1=O | -1 | 67 | 0 | 21 | -1
Brc1cccc(CNCC2CCCO2)c1 (centres undefined) | 5 | x | 54* | 3 | -3
COc1ccccc1NC(=O)C(=O)NCC(c1ccco1)N1CCc2ccccc21 (centres undefined) | -1 | -2 | -3 | 20 | 6
CC(C)c1ccc(NC2CCCN(C(=O)CCc3cn[nH]c3)C2)cc1 (centres undefined) | 5 | 98* | 0 | 1 | -6
CCN(CC(=O)Nc1ccc(Cl)c(C(F)(F)F)c1)CC(=O)NC1CCS(=O)(=O)C1 (centres undefined) | -6 | -21 | -4 | -1 | -5
Cc1ccc(C(=O)NCCNC(=O)c2cccnc2)cc1 | -3 | -4 | -4 | -6 | 0
Cn1c(C(C)(O)C(O)c2ccccc2)nc2ccccc21 (centres undefined) | x | -52 | x | x | x
CC(C)Nc1ccc(Nc2ccnc3cc4ccccc4cc23)cc1 | 2 | 99* | 9 | 0 | 18
